In paper PMC2692502 (Journal of Antimicrobial Chemotherapy, 2009):
Where two headings read alike, the source gives them in different places.

Legend:
[1] = Study 2: single- and multiple-dose pharmacokinetics of the 2 min iv injection; type: in vivo, human; conditions: for Ratio of 6 mg/kg:4 mg/kg daptomycin (95% CI), AUC0–tau (dose-normalized) / Ratio of 6 mg/kg:4 mg/kg daptomycin (95% CI), Ae0–tau (dose-normalized), cumulative amount of unchanged daptomycin excreted in urine / Ratio of 6 mg/kg:4 mg/kg daptomycin (95% CI), CL / Ratio of 6 mg/kg:4 mg/kg daptomycin (95% CI), Cmax (dose-normalized): 6 mg/kg n = 12, 4 mg/kg n = 8, 2 min iv injection; for clearance: CL; for Tmax: median (range); for Vd: V; for dose excreted: urine
Outline: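 Healthy adults were randomized single-blind to 6 or 4 mg/kg test compound or placebo as a 2 min peripheral iv injection by syringe driver, once daily for 7 days. Heparinized blood was drawn on days 1 and 7, from predose to 24 h after injection start, plus 36 and 48 h on day 7. Total plasma drug was measured by HPLC (LLOQ 3 mg/L). Non-compartmental analysis gave AUC by the trapezoidal rule and CL, reported as arithmetic means.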

[2] = independent of the daptomycin concentration; cited from earlier work
[3] = type: in vivo, human; conditions: for AUC(0-t): AUC0–t, trapezoidal rule; for clearance: CL, healthy adult volunteers
Outline: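 Healthy adult volunteers, randomized open-label two-period crossover: a single 6 mg/kg dose given as a 30 min iv infusion and as a 2 min iv injection, with a 5 day washout. Heparinized blood was drawn predose, immediately after dosing and up to 36 h after dosing ended. Total plasma drug was measured by HPLC (LLOQ 3 mg/L). Non-compartmental trapezoidal AUC was computed. The injection:infusion ratio (95% CI) came from ANOVA of log-transformed values.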

[4] = cited from earlier work
[5] = Study 2: safety and tolerability; type: in vivo, human; conditions: Study 2, 4 mg/kg 2 min iv injection once daily for 7 days, n = 8
Outline: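 Healthy adults (24 enrolled) were randomized 3:2:1 in a single-blind, placebo-controlled, parallel-group design. Groups received test compound 6 mg/kg, 4 mg/kg or placebo as a 2 min peripheral iv injection by syringe driver, once daily for 7 days. All subjects entered the safety analysis. The investigator graded AEs for relatedness (not, unlikely, possibly, probably) and severity. Tabulated AEs were possibly or probably related. Follow-up was 9–11 days after last dose.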

[6] = Study 2, day 1, geometric mean ratio
[7] = Study 2, day 7, 6 mg/kg 2 min iv injection once daily, plasma, arithmetic mean (SD), n = 12, SD
[8] = Study 2, day 7, geometric mean ratio
[9] = both, human, plasma, iv, 4 mg/kg, Study 2, day 1, 4 mg/kg 2 min iv injection, plasma, arithmetic mean (SD), n = 8, SD
[10] = both, human, plasma, iv, 4 mg/kg, Study 2, day 7, 4 mg/kg 2 min iv injection once daily, plasma, arithmetic mean (SD), n = 8, SD
[11] = both, human, plasma, iv, 4 mg/kg, SD
[12] = both, human, plasma, iv, 6 mg/kg, SD
[13] = Study 1, 2 min iv injection relative to 30 min iv infusion, 6 mg/kg, ANOVA of log-transformed values, n = 15

For `CCCCCCCCCC(=O)N[C@@H](Cc1c[nH]c2ccccc12)C(=O)N[C@H](CC(N)=O)C(=O)N[C@@H](CC(=O)O)C(=O)N[C@@H]1C(=O)NCC(=O)N[C@@H](CCCN)C(=O)N[C@@H](CC(=O)O)C(=O)N[C@H](C)C(=O)N[C@@H](CC(=O)O)C(=O)NCC(=O)N[C@H](CO)C(=O)N[C@@H]([C@H](C)CC(=O)O)C(=O)N[C@@H](CC(=O)c2ccccc2N)C(=O)O[C@@H]1C` [daptomycin], which “steady-state concentrations achieved by” value ([1]; Study 2, both treatment groups (6 mg/kg and 4 mg/kg), 2 min iv injection once daily, data not shown) is on record?
The value was “third daily dose”.

And the “AUC0–∞” value ([1]; Study 2, day 1, 6 mg/kg 2 min iv injection, healthy adult volunteers, plasma, HPLC, non-compartmental, arithmetic mean (SD), n = 12, SD)?
Its value is 690.37 (68.83) mg·h/L.

And the CL ([1]; Study 2, day 1, 6 mg/kg 2 min iv injection, plasma, arithmetic mean (SD), n = 12, SD)?
Its CL is 0.0088 (0.0009) L/h/kg.

What about the “Ratio of 6 mg/kg:4 mg/kg daptomycin (95% CI), AUC0–tau (dose-normalized)” value [1, 6] of the same compound?
The value was 1.02 (0.87–1.2).

What about the “Ratio of 6 mg/kg:4 mg/kg daptomycin (95% CI), Ae0–tau (dose-normalized), cumulative amount of unchanged daptomycin excreted in urine” value [1, 6] of the same compound?
Its value is 0.95 (0.72–1.25).

And the “Ratio of 6 mg/kg:4 mg/kg daptomycin (95% CI), CL” value [1, 6]?
The value was 1.00 (0.85–1.18).

What about the “Ratio of 6 mg/kg:4 mg/kg daptomycin (95% CI), Cmax (dose-normalized)” value [1, 6] of the same compound?
The value was 1.14 (0.97–1.3).

And the V [1, 7]?
Its V is 0.107 (0.011) L/kg.

And the t1/2 [1, 7]?
The t1/2 was 8.65 (0.63) h.

And the “Ratio of 6 mg/kg:4 mg/kg daptomycin (95% CI), AUC0–tau (dose-normalized)” value [1, 8]?
The value was 0.99 (0.87–1.12).

And the “Ratio of 6 mg/kg:4 mg/kg daptomycin (95% CI), Ae0–tau (dose-normalized), cumulative amount of unchanged daptomycin excreted in urine” value [1, 8]?
The value was 0.88 (0.69–1.11).

And the “Ratio of 6 mg/kg:4 mg/kg daptomycin (95% CI), CL” value [1, 8]?
Its value is 1.01 (0.9–1.15).

What about the “Ratio of 6 mg/kg:4 mg/kg daptomycin (95% CI), Cmax (dose-normalized)” value [1, 8] of the same compound?
The value was 0.97 (0.82–1.16).

And the clearance [1, 9]?
Its clearance is 0.15 mL/min/kg.

And the clearance [1, 10]?
Its clearance is 0.143 mL/min/kg.

And the Cmax ([1]; both, human, plasma, iv, 4 mg/kg, Study 2, day 1, 4 mg/kg 2 min iv injection, plasma, HPLC, arithmetic mean (SD), n = 8, SD)?
The Cmax was 56.8 µg/mL.

And the Cmax ([1]; both, human, plasma, iv, 4 mg/kg, Study 2, day 7, 4 mg/kg 2 min iv injection once daily, plasma, HPLC, arithmetic mean (SD), n = 8, SD)?
The Cmax was 62.8 µg/mL.

And the Tmax ([1]; both, human, plasma, iv, 4 mg/kg, Study 2, day 1, 4 mg/kg 2 min iv injection, plasma, n = 8)?
Its Tmax is 8.4 min.

And the Tmax ([1]; both, human, plasma, iv, 4 mg/kg, Study 2, day 7, 4 mg/kg 2 min iv injection once daily, plasma, n = 8)?
The Tmax was 15 min.

And the Vd [1, 9]?
Its Vd is 0.116 L/kg.

And the Vd [1, 10]?
The Vd was 0.109 L/kg.

What about the half-life ([1]; both, human, plasma, iv, 4 mg/kg, t1/2, Study 2, day 1, 4 mg/kg 2 min iv injection, plasma, arithmetic mean (SD), n = 8, SD) of the same compound?
Its half-life is 545 min.

And the half-life ([1]; both, human, plasma, iv, 4 mg/kg, t1/2, Study 2, day 7, 4 mg/kg 2 min iv injection once daily, plasma, arithmetic mean (SD), n = 8, SD)?
Its half-life is 536 min.

What about the AUC(0-inf) [1, 11] of the same compound?
Its AUC(0-inf) is 468 µg·h/mL.

And the AUC(0-t) [1, 11]?
Its AUC(0-t) is 475 µg·h/mL.

And the clearance ([1]; both, human, plasma, iv, 6 mg/kg, Study 2, day 7, 6 mg/kg 2 min iv injection once daily, plasma, arithmetic mean (SD), n = 12, SD)?
Its clearance is 0.145 mL/min/kg.

And the Cmax ([1]; both, human, plasma, iv, 6 mg/kg, Study 2, day 1, 6 mg/kg 2 min iv injection, plasma, HPLC, arithmetic mean (SD), n = 12, SD)?
Its Cmax is 97.5 µg/mL.

What about the Cmax ([1]; both, human, plasma, iv, 6 mg/kg, Study 2, day 7, 6 mg/kg 2 min iv injection once daily, plasma, HPLC, arithmetic mean (SD), n = 12, SD) of the same compound?
Its Cmax is 91.8 µg/mL.

And the Tmax ([1]; both, human, plasma, iv, 6 mg/kg, Study 2, day 1, 6 mg/kg 2 min iv injection, plasma, n = 12)?
Its Tmax is 1.8 min.

And the Tmax ([1]; both, human, plasma, iv, 6 mg/kg, Study 2, day 7, 6 mg/kg 2 min iv injection once daily, plasma, n = 12)?
Its Tmax is 15 min.

What about the Vd ([1]; both, human, plasma, iv, 6 mg/kg, Study 2, day 1, 6 mg/kg 2 min iv injection, plasma, arithmetic mean (SD), n = 12, SD) of the same compound?
Its Vd is 0.106 L/kg.

And the half-life ([1]; both, human, plasma, iv, 6 mg/kg, t1/2, Study 2, day 1, 6 mg/kg 2 min iv injection, plasma, arithmetic mean (SD), n = 12, SD)?
Its half-life is 506 min.

What about the AUC(0-t) [1, 12] of the same compound?
The AUC(0-t) was 701 µg·h/mL.

And the dose excreted ([1]; both, human, iv, 4 mg/kg, SD)?
Its dose excreted is 54.3%.

And the dose excreted ([1]; both, human, iv, 6 mg/kg, SD)?
Its dose excreted is 56.7%.

And the protein bound [2]?
The protein bound was 90–93%.

What about the “95% CI for the ratio of the geometric means, AUC0–t” value [3, 13] of the same compound?
Its value is 0.8709–1.0055.

And the “95% CI for the ratio of the geometric means, AUC0–∞” value [3, 13]?
Its value is 0.9007–1.0117.

What about the “95% CI for the ratio of the geometric means, Cmax” value [3, 13] of the same compound?
The value was 0.9588–1.1719.

And the t1/2 ([3]; Study 1, single 6 mg/kg dose, 30 min iv infusion, plasma, HPLC, non-compartmental, harmonic mean (SD), n = 15, SD)?
The t1/2 was 8.7 (0.9) h.

And the AUC(0-t) ([3]; both, human, plasma, iv, 6 mg/kg, Study 1, single 6 mg/kg dose, 2 min iv injection, HPLC, arithmetic mean (SD), n = 15, not dose-normalized, SD)?
The AUC(0-t) was 626 µg·h/mL.

And the AUC(0-t) ([3]; both, human, plasma, iv, 6 mg/kg, Study 1, single 6 mg/kg dose, 30 min iv infusion, HPLC, arithmetic mean (SD), n = 15, not dose-normalized, SD)?
The AUC(0-t) was 670 µg·h/mL.

And the AUC(0-inf) ([3]; both, human, plasma, iv, 6 mg/kg, AUC0–∞, Study 1, single 6 mg/kg dose, 2 min iv injection, HPLC, arithmetic mean (SD), n = 15, not dose-normalized, SD)?
Its AUC(0-inf) is 691 µg·h/mL.

And the clearance ([3]; both, human, plasma, iv, 6 mg/kg, Study 1, single 6 mg/kg dose, 2 min iv injection, HPLC, non-compartmental, arithmetic mean (SD), n = 15, SD)?
The clearance was 0.148 mL/min/kg.

What about the clearance ([3]; both, human, plasma, iv, 6 mg/kg, Study 1, single 6 mg/kg dose, 30 min iv infusion, HPLC, non-compartmental, arithmetic mean (SD), n = 15, SD) of the same compound?
Its clearance is 0.138 mL/min/kg.

What about the Cmax ([3]; both, human, plasma, iv, 6 mg/kg, Cmax, Study 1, single 6 mg/kg dose, 30 min iv infusion, HPLC, arithmetic mean (SD), n = 15, not dose-normalized, SD) of the same compound?
The Cmax was 88.4 µg/mL.

And the Vd [3, 12]?
The Vd was 0.113 L/kg.

What about the “steady state reached by” value ([4]; 30 min iv infusion, independent of dose) of the same compound?
Its value is at most 3 days.

And the “volume of distribution (V)” value ([4]; average)?
The value was about 0.1 L/kg.

What about the “Subjects with at least one adverse event possibly or probably related to study drug: Any adverse event” value [5] of the same compound?
The value was 2 (25) n (%).

What about the “Subjects with related adverse event: Gastrointestinal disorders” value [5] of the same compound?
The value was 1 (13) n (%).
